Results published in ChEMBL document CHEMBL1157582, “Synthesis and uptake of fluorescence-labeled Combi-molecules by P-glycoprotein-proficient and -deficient uterine sarcoma cells MES-SA and MES-SA/DX5” (J Med Chem, 2010).
Calls of active or inactive are those of the source. The calls are words filed in the database; no cut-off is given here.

Tests used:
[1] = Antiproliferative activity against human MES-SA cells after 96 hrs by SRB assay; type: functional, cell-based
MES-SA/Dx5 = assay: Induction of DNA damage in human MES-SA/Dx5 cells assessed as increase in comet-tail length by alkaline comet assay; type: functional, cell-based
MES-SA [2] = assay: Induction of DNA damage in human MES-SA cells assessed as increase in comet-tail length by alkaline comet assay; type: functional, cell-based
[3] = Antiproliferative activity against human MES-SA/Dx5 cells after 96 hrs by SRB assay; type: functional, cell-based; conditions: MES-SA/Dx5, 96 h
Procedure, shortened: (§1)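 Cells plated at 5000/well, attached overnight, then exposed to a range of drug concentrations for 96 h. Fixed with trichloroacetic acid (1 h, 4 °C), stained with 0.4% sulforhodamine B (2 h, room temperature), dye dissolved in 10 mM Tris base pH 10.0, OD read at 492 nm. IC50 taken from sigmoidal dose-response fit. At least three independent experiments in triplicate. DMSO ≤0.1% (v/v).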

MDA-MB-468 = assay: Antiproliferative activity against human MDA-MB-468 cells after 96 hrs by SRB assay; type: functional, cell-based; conditions: MDA-MB-468, 96 h; procedure, shortened: as §1
[4] = Stability in serum assessed as half life by UV spectrophotometry; type: ADME, cell-free
[5] = Cellular uptake in human MES-SA cells after 2 hrs by flow cytometry; type: ADME, cell-based
[6] = Cellular uptake in human MES-SA cells at 25 uM after 2 hrs by fluorescence microscopy; type: ADME, cell-based
Procedure, shortened: (§2)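 Cells plated at 70% confluence and left to adhere overnight. Treated with 0, 25 or 50 μM for 2 h, washed twice with PBS, then imaged live without fixation at 40× under fluorescence; blue aminoquinazoline and green dansylated species captured through separate filters.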

[7] = Cellular uptake in human MES-SA/Dx5 cells at 25 uM after 2 hrs by fluorescence microscopy; type: ADME, cell-based; conditions: mes-sa/dx5, 2 h; procedure, shortened: as §2
[8] = Cellular uptake in human MES-SA/Dx5 cells after 2 hrs by flow cytometry; type: ADME, cell-based; conditions: mes-sa/dx5, 2 h
MES-SA [9] = assay: Selectivity ratio of IC50 for human MES-SA cells to IC50 for human MES-SA/Dx5 cells; type: functional
[10] = target: Epidermal growth factor receptor (Homo sapiens, UniProt P00533); assay: Inhibition of EGFR
Chain of Epidermal growth factor receptor (P00533 whole entry): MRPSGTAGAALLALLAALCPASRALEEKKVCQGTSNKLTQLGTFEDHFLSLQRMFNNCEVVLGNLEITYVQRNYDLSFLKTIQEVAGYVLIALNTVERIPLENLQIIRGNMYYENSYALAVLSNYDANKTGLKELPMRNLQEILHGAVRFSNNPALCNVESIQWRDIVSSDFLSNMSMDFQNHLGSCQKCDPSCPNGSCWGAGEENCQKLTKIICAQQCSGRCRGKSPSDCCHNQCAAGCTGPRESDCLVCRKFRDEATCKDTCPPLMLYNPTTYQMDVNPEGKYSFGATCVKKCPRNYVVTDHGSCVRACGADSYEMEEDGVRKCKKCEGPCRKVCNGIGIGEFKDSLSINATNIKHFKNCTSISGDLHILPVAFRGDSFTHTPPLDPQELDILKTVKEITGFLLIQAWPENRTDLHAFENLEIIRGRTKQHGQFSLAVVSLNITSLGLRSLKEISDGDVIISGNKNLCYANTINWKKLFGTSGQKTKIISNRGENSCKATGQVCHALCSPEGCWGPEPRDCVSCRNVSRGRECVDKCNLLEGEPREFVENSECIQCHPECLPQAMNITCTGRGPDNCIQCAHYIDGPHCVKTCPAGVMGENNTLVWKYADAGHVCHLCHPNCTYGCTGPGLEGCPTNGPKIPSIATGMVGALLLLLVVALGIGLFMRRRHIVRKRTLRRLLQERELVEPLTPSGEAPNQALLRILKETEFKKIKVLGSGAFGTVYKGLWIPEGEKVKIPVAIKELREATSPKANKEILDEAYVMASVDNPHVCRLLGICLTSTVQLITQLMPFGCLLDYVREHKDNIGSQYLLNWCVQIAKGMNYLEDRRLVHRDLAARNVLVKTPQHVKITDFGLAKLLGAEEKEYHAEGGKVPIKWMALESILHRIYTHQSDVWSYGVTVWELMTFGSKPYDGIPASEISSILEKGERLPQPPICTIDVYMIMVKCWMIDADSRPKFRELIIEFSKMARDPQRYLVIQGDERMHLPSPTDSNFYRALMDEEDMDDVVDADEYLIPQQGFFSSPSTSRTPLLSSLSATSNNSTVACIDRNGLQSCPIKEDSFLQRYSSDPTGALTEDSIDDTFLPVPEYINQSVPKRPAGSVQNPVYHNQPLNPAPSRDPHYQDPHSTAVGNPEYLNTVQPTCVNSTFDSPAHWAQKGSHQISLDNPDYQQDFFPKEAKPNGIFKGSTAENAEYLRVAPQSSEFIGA

Structure (SMILES)	IC50 [1] [µM]	Activity (MES-SA/Dx5)	Activity (MES-SA [2])	IC50 [3] [µM]	IC50 (MDA-MB-468) [µM]	half-life [4] [min]	Drug uptake [5]	Drug uptake [6]	Drug uptake [7]	Drug uptake [8]	Ratio IC50 (MES-SA [9])	IC50 [10] [µM]
CN(CCN/N=N/c1ccc2ncnc(Nc3cccc(Cl)c3)c2c1)CCNS(=O)(=O)c1cccc2c(N(C)C)cccc12	8.57	Active	Active	9.34	5.2							
CN(C)CCN/N=N/c1ccc2ncnc(Nc3cccc(Cl)c3)c2c1						108						
COc1cccc2c1C(=O)c1c(O)c3c(c(O)c1C2=O)C[C@@](O)(C(=O)CO)C[C@@H]3O[C@H]1C[C@H](N)[C@H](O)[C@H](C)O1 [DOXORUBICIN]		Active	Active	3.1			Active	Active				
CN(C)c1cccc2c(S(=O)(=O)NCCN=NNc3ccc4ncnc(Nc5cccc(Cl)c5)c4c3)cccc12	26.6			16.6	9.1	4.96	Active	Active	Active	Active	1.6	1.4
CN(CCN=NNc1ccc2ncnc(Nc3cccc(Cl)c3)c2c1)CCNS(=O)(=O)c1cccc2c(N(C)C)cccc12						21.7	Active	Active	Active	Active		0.6
